Experimental data taken from PubChem BioAssay.
Values without a mark were called inactive. Results filed as inconclusive are left out. The source made the active and inactive calls.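 Rule for the calls, unless noted: active = cell viability at or below a set limit in both duplicate runs, the limit being the all-compound median minus 4 SD (cut at about 23% in these data, passing the limit was not always enough); inconclusive = no clear call, values can overlap the other calls; inactive = the rest.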

Key:
[1] = OD615 S. cerevisiae growth inhibition, permissive medium, pilot counter-assay, permissive growth control for S. cerevisiae lifespan shortening project (AID 705;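 active = growth inhibition above 25% in both replicates, a cutoff set 3 SD above the mean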); settings: OD615, 24 h, at 10 µM, stronger effect = higher value
Procedure, shortened: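 assay system = Saccharomyces cerevisiae strain carrying genetically modified DeaD replicative-lifespan system | technique = absorbance (optical density) at 615 nm | buffer or medium = permissive raffinose/galactose medium | timing = cells pre-grown 4 h, then 24 h compound exposure, 30 °C humidified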

[2] = Restrictive medium S. cerevisiae growth inhibition, OD615, pilot screen of yeast lifespan reduction project, restrictive growth control (AID 706;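 active = growth inhibition above a set limit, 3 SD over mean compound inhibition, in both replicates, cut at about 43% in these data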;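 note: modified DeaD lifespan yeast strain shifted to restrictive glucose medium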); settings: OD615, 48 h, at 10 µM, stronger effect = higher value
Procedure, shortened: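 System: modified S. cerevisiae. Buffer or medium: CSMM-D glucose medium. Incubation: 4 h pre-growth plus 48 h compound exposure, 30 °C. Detection: absorbance (optical density) measured at 615 nm.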

[3] = viability gain of MRP-1-high H69AR cells under doxorubicin, pilot screen, MRP-1 activator project, CellTiter-Glo, duplicate (AID 807;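 active = viability increase at or above a cutoff of the median across tested compounds plus 3 SD, cut at about 8.5% in these data, passing the limit was not always enough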;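 note: compound pretreatment 18-22 h then 72 h combined with doxorubicin; 0% = doxorubicin alone and 100% = vehicle without doxorubicin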); settings: H69AR viability with doxorubicin, CellTiter-Glo luminescence; at 10 µM; stronger effect = higher value
[4] = growth suppression of beta-catenin knockout HCT116, pilot screen, human colon tumor cells (AID 823); settings: CellTiter-Glo, 60 h, at 10 µM, stronger effect = lower value;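 note: 0% = wells killed by 20 µM Hyamine and 100% = untreated DMSO cell wells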
[5] = inhibitors of the yeast RAM network, pilot screen, dse1pr::URA3 reporter, 5-FOA selection (AID 869;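 active = inhibition over a set limit, the all-compound mean plus 3 SD, in both replicate runs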;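 note: 0% = DMSO wells with no growth and 100% = 10 µM 1-NA-PP1 with full growth; RAM network block rescues cells from 5-FOA so hits raise OD615 growth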); settings: S. cerevisiae dse1pr::URA3 5-FOA growth, OD615, 2 d; at 10 µM; stronger effect = higher value; strain carries analog-sensitive mutant Cbk1 kinase
[6] = RAM signaling pathway blockade in yeast – S. cerevisiae, Pdr1DBD-CYC8 efflux-inhibited sensitized strain, primary screen (AID 1298;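 active = RAM network inhibition above 8.4% in each of two replicates, 3 SD over the compound average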;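 note: 0% = DMSO untreated cells without growth and 100% = 10 µM 1-NA-PP1 full growth; higher means more yeast growth rescued from 5-FOA killing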); settings: S. cerevisiae cbk1-as DSE1-URA3 strain, 5-FOA growth OD615, 2 d; at 50 µM; stronger effect = higher value

| Compound | growth inhibition [1] [%] | growth inhibition [2] | viability increase [3] [%] | viability [4] | inhibition [5] [%] | RAM network inhibition [6] |
| --- | --- | --- | --- | --- | --- | --- |
| CC1(C)Cc2nc(-c3ccccc3)n3cnnc3c2CO1 | -8.06 | -4.3% | -1.77 | 102% | 0.36 | 4.42% |
| COc1ccc(N2CCN(C(=O)Cn3c(=O)[nH]c4ccsc4c3=O)CC2)cc1 | -15.3 | -12.4% | -3.44 | 99.7% | 0.99 | 3.59% |
| CCN1CCN(c2nc(SC)nc3sc4c(c23)CC(C)(C)OC4)CC1 | -15.9 | -8.5% | -5.96 | 66.9% | 1.39 | 2.09% |
| Cn1c(=O)[nH]c(=O)c2c1nc(Sc1ncccn1)n2CCCc1ccccc1 | -10.3 | -9.67% | -4.15 | 97% | 1.43 | 7.26% |
| CCC1CCCCN1C(=O)CSc1nc2c([nH]c3ccccc32)c(=O)n1C (stereo not given) | -5.5 | -4.4% | -8.15 | 55.7% | 1.36 | 3.27% |
| CNC(=O)c1ccc(-c2sc3nc(N4CCOCC4)c4c(c3c2N)CCCC4)o1 | 0.875 | 17.2% | -7.88 | 39.6% | -0.54 | 5.11% |
| CC(C)n1c(CNC(=O)c2ccccc2)nc2ccccc21 | -18.1 | 9.14% | -3.11 | 100% | 2.63 | 1.5% |
| Cn1c(Cn2c(=O)sc3ccccc32)nnc1SCc1ccc(F)cc1 | -7.12 | -5.41% | -4.85 | 23.7% (active) | 2.8 | 16.2% (active) |
| COc1ccc(CNC(=O)c2ccc(NC(=O)C3CCCO3)cc2)cc1 (stereo not given) | -16.3 | -0.99% | 0.75 | 98.6% | 2.87 | 8.83% |
| COc1ccc(C2C3=C(CC(C)(C)CC3=O)Nc3n[nH]c(C)c32)cc1 (stereo not given) | -9.23 | -7.11% | -4.1 | 93% | 1.51 | 3.28% |
| O=C(CCn1c(=O)[nH]c2ccsc2c1=O)N1CCc2ccccc2C1 | -13.3 | -4.91% | -0.54 | 97.7% | 2.71 | 8.73% |
| O=C(Cn1c(=O)sc2ccccc21)Nc1ccc2c(c1)OCCO2 | -22.9 | -7.4% | -4.54 | 93.9% | 1.6 | 6.6% |
| Cc1ccc(-c2nc(S(=O)(=O)c3ccc(F)cc3)c(SCC(=O)NCC3CCCO3)o2)cc1 (stereo not given) | -6.27 | 1.93% | -6.02 | 93.6% | 0.14 | 0.57% |
| c1nc(NCCN2CCOCC2)c2sc3nc(N4CCOCC4)c4c(c3c2n1)CCC4 | -7.6 | 6.11% | -6.1 | 84.8% | 2.26 | 8.21% |
| C=C(C)Cn1c(CCNC(=O)CCC)nc2ccccc21 | -9.26 | -10.3% | -0.98 | 99.1% | 1.54 | 2.19% |
| CCC1SC2=NC(C)=C(C(=O)OC)C(c3ccc(C(=O)OC)cc3)N2C1=O (stereo not given) | 6.67 | 35.7% | 3.25 | 101% | 1.47 | 9.87% |
| O=C(OCC(=O)N1CCN(C(=O)c2ccco2)CC1)C1=COCCO1 | -9.26 | -5.99% | -3.83 | 105% | 2.21 | 3.69% |
| O=c1[nH]c2ccc(S(=O)(=O)N3CCN(c4ccccc4F)CC3)cc2s1 | -19.3 | -7.76% | -4.17 | 93.3% | 0.75 | 4.21% |
| COC(=O)c1cn(NC(=O)c2cnccn2)c(=O)c2ccccc12 | -5.4 | 16.9% | 2.86 | 27.8% | 1.15 | -0.31% |
| Cc1nn(CC(=O)Nc2cccnc2N2CCOCC2)c(=O)c2ccccc12 | -23.7 | 1.05% | -2.18 | 95% | 1.22 | 1.71% |

| Compound | growth inhibition [1] [%] | growth inhibition [2] | viability increase [3] [%] | viability [4] | inhibition [5] [%] | RAM network inhibition [6] |
| --- | --- | --- | --- | --- | --- | --- |
| COc1cccc(-c2nnc(NC(=O)c3cccc(F)c3)o2)c1 | -12.9 | 10.2% | 0.12 | 15.9% (active) | 1.04 | 0.35% |
| Nn1c(SCC(=O)NC2CCCCC2)nnc1-c1ccccc1 | -25.7 | 8.66% | -1.37 | 98.8% | 2.28 | 4.63% |
| CSc1nc(N(CCO)CCO)c2sc3nc(-c4ccco4)c4c(c3c2n1)CCC4 | -1.82 | 8.15% | -4.84 | 93.9% | 2.71 | 8.3% |
| CCSc1nnc(NC(=O)C2CC=CCC2C(=O)O)s1 (stereo not given) | -17.7 | -7.56% | -0.57 | 103% | 0.665 | 4% |
| CCCCCCn1c(SCC(=O)c2ccccc2)nc2c1c(=O)[nH]c(=O)n2C | -4.82 | 42.6% (active) | -7.17 | 53% | 2.08 | 6.13% |
| Cc1cc(C)n2nc(CCc3nc4nc(C)cc(C)n4n3)nc2n1 | 3.12 | 4.29% | -1.49 | 94.8% | 0.62 | 1.76% |
| Cc1cc(NC(=O)CN2CCN(c3ncccn3)CC2)no1 | -7.78 | -9.4% | -1.38 | 98.6% | 0.71 | 3.12% |
| Cc1cc(C)c(C#N)c(=N)o1 | 23.3 | 20.7% | -3.83 | 87.2% | 1.2 | 8.54% |
| CCOC(=O)C1CCN(C(=O)Cc2c(C(=O)O)[nH]c3ccccc23)CC1 | -13.4 | -1.88% | -1.36 | 90.5% | 0.02 | 3.12% |
| NCCOc1ccccc1-c1ccccc1 | -17.6 | -14.4% | -3 | 87.2% | 2.3 | 2.4% |
| CCCCNC(=O)C1C2C=CC3(CN(Cc4ccc(C)cc4)C(=O)C13)O2 (stereo not given) | 2.61 | -16.4% | -2.02 | 95.1% | 0.08 | 0.67% |
| Cc1c(C(=O)Nc2ccncc2)sc2nc(-c3ccc(F)cc3)cn12 | -5.44 | 11.7% | -6.8 | 42.3% | 1.96 | 8.43% |
| C=C(C)Cn1c(CCCNC(=O)CCC)nc2ccccc21 | -14.9 | 7.12% | -0.37 | 94.7% | -0.295 | 1.57% |
| CCn1c(=O)cc(C(=O)OC)sc1=Nc1ccc(F)c(F)c1 | 1.93 | -8.74% | -8.26 | 18.6% (active) | 1.11 | 7.21% |
| CC1Cc2ccccc2N1C(=O)CCS(=O)(=O)c1cccc2nonc12 (stereo not given) | 8.09 | 10.7% | -6.45 | 85.7% | 0.56 | 3.48% |
| N#Cc1c(N)nc2c(c1-c1ccc3c(c1)OCO3)CCCCCC2 | -18 | -4.1% | -5.55 | 84.8% | 2.68 | 6.96% |
| CC1CCc2sc3nc(N4CCN(CCO)CC4)n4ncnc4c3c2C1 (stereo not given) | -9.92 | 7.57% | -7.82 | 73.3% | 0.655 | 5.04% |
| COc1ccc(NC(=O)c2cncc(Br)c2)c(S(=O)(=O)N2CCOCC2)c1 | -1.69 | 7.98% | -5.06 | 98.3% | 2.21 | 4.58% |
| COc1ccc(N2CC(O)=C(c3nc(C)cs3)C2=N)cc1 | 8.87 | 5.31% | -4.67 | 96.7% | 1.6 | 3.27% |
| Cc1cc(C)c(S(=O)(=O)NCC2CCC(C(=O)NCCCN3CCOCC3)CC2)c(C)c1 (stereo not given) | -6.14 | 7.86% | -3.2 | 81.3% | 0.675 | -0.63% |
